Calls of active or inactive are those of the source. No cut-off for these calls is given here.
Legend:
[1] = target: Gamma-secretase; test: Inhibition of gamma secretase in human H4 cells overexpressing human APP assessed as reduction in amyloid beta-42 secretion after 22 hrs; assay type: cell-based
Method in brief: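 Human neuroglioma H4 cells overexpressing human APP were seeded at 30,000 cells/well in IMDM with 10% FCS and […] hygromycin B, then held 2 h at 37 °C, 5% CO2. Test agents were given as a ten-point 1:1 serial dilution in IMDM without FCS, with final Me2SO 0.4%, for 22 h. Secreted Aβ42 in the supernatant was measured by bead ECL sandwich (biotin-6E10 capture, ruthenylated BAP15 detection, 3 h RT). IC50 was taken from the dose-response curve.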

[2] = target: Cytochrome P450 2D6 (Homo sapiens, UniProt P10635); test: Inhibition of CYP2D6; assay type: ADME
[3] = system: Mus musculus; test: Antialzheimer activity in transgenic mouse overexpressing APP Swedish FAD mutant assessed as reduction in amyloid beta-42 level in brain at 100 mg/kg, po after 4 hrs; assay type: functional, organism-based; design: dose 100 mg/kg
Method in brief: (§1)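 Transgenic mice about 3 months old, overexpressing APP-Swe under the mouse Thy-1 promoter, were dosed orally. Brains were taken 4 h later and homogenized in 1% DEA. Brain Aβ42 was quantified by LP ECL, and brain compound exposure was measured by LC–MS/MS.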

[4] = target: Cytochrome P450 3A4 (Homo sapiens, UniProt P08684); test: Inhibition of CYP3A4; assay type: ADME
[5] = system: Mus musculus; test: Antialzheimer activity in transgenic mouse overexpressing APP Swedish FAD mutant assessed as reduction in amyloid beta-42 level in brain at 100 mg/kg, po; assay type: functional; design: scale not given: the % may be the effect or the level left; method in brief: as §1
[6] = system: Mus musculus; test: Antialzheimer activity in transgenic mouse overexpressing APP Swedish FAD mutant assessed as reduction in amyloid beta-42 level in brain at 150 mg/kg, po after 7 hrs; assay type: functional; design: scale not given: the % may be the effect or the level left
Method in brief: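 Oral dosing was given to APP-Swe transgenic mice (Thy-1 promoter) about 3 months old. Brain homogenates in 1% DEA were analysed by LP ECL for Aβ42.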

[7] = system: Mus musculus; test: Antialzheimer activity in transgenic mouse overexpressing APP Swedish FAD mutant assessed as reduction in amyloid beta-42 level in brain at 150 mg/kg, po after 4 hrs; assay type: functional; design: scale not given: the % may be the effect or the level left; method in brief: as §1
[8] = Fraction unbound in transgenic mouse overexpressing APP Swedish FAD mutant; assay type: ADME, organism-based; conditions: in vivo
[9] = Modulation of gamma secretase in cell-based assay assessed as change in notch protein level up to 25 uM
[10] = target: Inosine-5'-monophosphate dehydrogenase 2 (Homo sapiens, UniProt P12268); test: Inhibition of IMPDH2
[11] = target: Gamma-secretase; test: Inhibition of gamma secretase in human H4 cells overexpressing human APP assessed as reduction in amyloid beta-40 secretion after 22 hrs; assay type: cell-based
Method in brief: (§2)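 Human H4 neuroglioma cells overexpressing human APP were plated at 30,000 cells/well in IMDM with 10% FCS and […] hygromycin B, and incubated 2 h at 37 °C, 5% CO2. Compounds were added as a ten-point 1:1 serial dilution series in FCS-free IMDM, with final Me2SO 0.4%, for 22 h at 37 °C. The culture supernatant was then assayed.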

[12] = target: Gamma-secretase; test: Modulation of gamma secretase in human H4 cells overexpressing human APP assessed as increase in amyloid beta-38 secretion after 22 hrs; assay type: cell-based; method in brief: as §2
[13] = target: Gamma-secretase (Homo sapiens) (UniProt Q96BI3+Q9NZ42+Q8WW43+P49768+Q92542+P49810); test: Modulation of gamma secretase in human H4 cells overexpressing human APP assessed as effect on total amyloid beta up to 20 uM after 22 hrs; assay type: cell-based; method in brief: as §2
[14] = Inhibition of gamma secretase in rat primary neurons assessed as reduction in amyloid beta-42 secretion
[15] = Half life in transgenic mouse overexpressing APP Swedish FAD mutant at 7.2 mg/kg, po and 0.7 mg/kg, iv; assay type: ADME, organism-based; conditions: in vivo
Method in brief: (§3)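 Mouse pharmacokinetics used an iv dose of 0.7 mg/kg and a po dose of 7.2 mg/kg. Compound levels in plasma and brain were determined by LC–MS/MS over 0–24 h.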

[16] = system: Mus musculus; test: Antialzheimer activity in transgenic mouse overexpressing APP Swedish FAD mutant assessed as reduction in amyloid beta-42 level in brain at 30 mg/kg, po; assay type: functional, organism-based; design: dose 30 mg/kg; method in brief: as §1
[17] = Volume of distribution at steady state in transgenic mouse overexpressing APP Swedish FAD mutant at 7.2 mg/kg, po and 0.7 mg/kg, iv; assay type: ADME, organism-based; conditions: in vivo, read-out: Vdss; method in brief: as §3
[18] = Ratio of drug level in brain to plasma in transgenic mouse overexpressing APP Swedish FAD mutant at 7.2 mg/kg, po and 0.7 mg/kg, iv; assay type: ADME, organism-based; conditions: read-out: BPR; method in brief: as §3
[19] = Plasma clearance in transgenic mouse overexpressing APP Swedish FAD mutant at 7.2 mg/kg, po and 0.7 mg/kg, iv; assay type: ADME, organism-based; method in brief: as §3
[20] = Oral bioavailability in transgenic mouse overexpressing APP Swedish FAD mutant at 7.2 mg/kg; assay type: ADME, organism-based; conditions: in vivo; method in brief: as §3
[21] = system: Mus musculus; test: Antialzheimer activity in po dosed transgenic mouse overexpressing APP Swedish FAD mutant assessed as reduction in amyloid beta-42 level in brain measured after 4 hrs; assay type: functional; method in brief: as §1

Sequence of Cytochrome P450 3A4 (P08684 whole entry): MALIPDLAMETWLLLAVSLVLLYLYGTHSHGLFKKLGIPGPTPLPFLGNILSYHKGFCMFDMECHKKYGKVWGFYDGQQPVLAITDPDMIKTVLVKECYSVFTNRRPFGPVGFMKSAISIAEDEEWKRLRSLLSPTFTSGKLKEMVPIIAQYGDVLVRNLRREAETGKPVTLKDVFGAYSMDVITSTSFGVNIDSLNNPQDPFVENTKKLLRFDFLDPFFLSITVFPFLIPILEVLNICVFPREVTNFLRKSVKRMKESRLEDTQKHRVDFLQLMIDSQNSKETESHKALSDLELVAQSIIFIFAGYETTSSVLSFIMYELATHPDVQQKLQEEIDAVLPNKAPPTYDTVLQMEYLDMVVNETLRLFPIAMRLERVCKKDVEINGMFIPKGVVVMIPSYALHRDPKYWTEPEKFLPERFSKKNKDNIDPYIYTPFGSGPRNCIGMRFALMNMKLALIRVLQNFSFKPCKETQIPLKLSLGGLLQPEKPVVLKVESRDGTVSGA
Sequence of Cytochrome P450 2D6 (P10635 whole entry): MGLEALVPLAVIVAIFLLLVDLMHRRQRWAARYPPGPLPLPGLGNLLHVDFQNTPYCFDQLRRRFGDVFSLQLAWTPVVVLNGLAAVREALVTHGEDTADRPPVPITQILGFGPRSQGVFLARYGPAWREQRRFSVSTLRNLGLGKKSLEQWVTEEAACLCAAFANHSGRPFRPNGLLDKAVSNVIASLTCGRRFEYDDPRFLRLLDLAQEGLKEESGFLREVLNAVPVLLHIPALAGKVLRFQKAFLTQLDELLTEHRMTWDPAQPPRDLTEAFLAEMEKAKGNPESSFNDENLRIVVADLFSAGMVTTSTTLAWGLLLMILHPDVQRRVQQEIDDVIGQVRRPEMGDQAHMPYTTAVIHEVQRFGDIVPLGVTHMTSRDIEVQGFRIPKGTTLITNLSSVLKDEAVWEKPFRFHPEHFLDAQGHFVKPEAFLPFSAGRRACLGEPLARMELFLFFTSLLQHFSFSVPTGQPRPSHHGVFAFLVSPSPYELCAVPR

For COc1cc(Nc2nc3c(s2)CCCC3c2ccccc2)ccc1-c1cnn(C)c1 (stereo not drawn), the IC50 [1] was 0.244 µM, the IC50 [2] was under 0.5 µM and the Activity [3] was “inactive”.
In the case of Cc1ncc(C)c(-c2ccc(Nc3nc4c(s3)CCCC4c3ccccc3)cc2)n1 (stereo not drawn), the IC50 [1] is reported as 2.87 µM and the IC50 [2] is reported as under 0.5 µM.
Compound c1ccc(C2CCCc3sc(Nc4ccc(-n5cncn5)cc4)nc32)cc1 (stereo not drawn) has an IC50 [1] of 5.55 µM and an IC50 [2] of under 0.5 µM.
Work on Cc1nc(C)c(-c2ccc(Nc3nc4c(s3)CCCC4c3ccccc3)cc2)o1 (stereo not drawn) yielded an IC50 [1] of 0.127 µM and an IC50 [2] of under 0.5 µM.
With COc1ccc(Br)cc1-c1csc(Nc2ccc(-n3cnc(C)c3)cc2)n1 the IC50 [1] was 0.88 µM, the IC50 [2] was under 0.5 µM and the IC50 [4] was 1.2 µM.
With COc1cc(N(Cc2ccccc2)c2nc(C)c(Cc3ccc(Cl)cc3)s2)ccc1-n1cnc(C)c1 the IC50 [1] was over 40 µM and the IC50 [2] was under 0.5 µM.
In the case of Cc1cn(-c2ccc(Nc3nc4c(s3)CCCC4c3ccccc3)cc2Cl)cn1 (stereo not drawn), the IC50 [1] is reported as 0.675 µM and the IC50 [2] is reported as under 0.2 µM.
For COc1cc(Nc2nc3c(s2)CCCC3c2ccccc2)ccc1-c1cnc(C)o1 (stereo not drawn), the IC50 [1] was 0.086 µM, the Activity [5] was 47% and the IC50 [2] was under 0.5 µM.
With COc1ccc(Br)cc1-c1csc(Nc2ccc(-n3ccnc3)c(OC)c2)n1 the IC50 [1] was 0.789 µM, the IC50 [2] was under 0.5 µM and the IC50 [4] was under 0.2 µM.
Compound COc1cc(Nc2nc(C)c(Cc3cccc(Cl)c3)s2)ccc1-n1cnc(C)c1 has an IC50 [1] of 0.214 µM, an Activity [6] of 22% and an IC50 [2] of under 0.5 µM. For the same compound, the Activity [7] was 47% and the Fu [8] was under 0.1%.
With Cc1cc(-c2ccc(Nc3nc4c(s3)CCCC4c3ccccc3)cc2)nc(C)n1 (stereo not drawn) the IC50 [1] was 0.483 µM and the IC50 [2] was under 0.5 µM.
With COc1cc(Nc2nc3c(s2)CCCC3c2ccccc2)ccc1-c1cnc(C)s1 (stereo not drawn) the IC50 [1] was 0.252 µM, the Activity [5] was “inactive” and the IC50 [2] was under 0.5 µM.
For COc1cc(Nc2nc(C)c(Cc3cccc(Cl)c3)s2)ccc1-c1cnco1, the IC50 [1] was 0.815 µM, the Activity [9] was “inactive” and the IC50 [2] was under 0.5 µM. The IC50 [10] was 0.4 µM, the IC50 [11] was 3.7 µM and the EC50 [12] was 1.5 µM. For the same compound, the Activity [13] was “inactive”.
For Cc1cn(-c2ccc(Nc3nc4c(s3)CCCC4c3ccccc3)cc2C#N)cn1 (stereo not drawn), the IC50 [1] was 0.123 µM and the IC50 [2] was under 0.2 µM.
In the case of COc1cc(/C=C2\CCCN([C@@H](C)c3ccc(F)cc3)C2=O)ccc1-n1cnc(C)c1, the IC50 [14] is reported as 0.042 µM.
Compound COc1cc(Nc2nc(C(C)(C)c3ccc(Cl)cc3)cs2)ccc1-n1cnc(C)c1 has an IC50 [1] of 0.136 µM and an IC50 [2] of under 0.5 µM.
With Cc1ncc(-c2ccc(Nc3nc4c(s3)CCCC4c3ccccc3)cc2)o1 (stereo not drawn) the IC50 [1] was 0.133 µM and the IC50 [2] was under 0.5 µM.
COc1cc(Nc2nc3c(s2)CCCC3c2ccccc2)ccc1-c1nc(C)no1 (stereo not drawn) gave an IC50 [1] of 3.43 µM and an IC50 [2] of under 0.5 µM.
For Cc1cn(-c2ccc(Nc3nc4c(s3)CCCC4c3ccccc3)cc2)cn1 (stereo not drawn), the IC50 [1] was 0.133 µM and the IC50 [2] was under 0.5 µM.
With COc1cc(Nc2ncc(C(O)c3ccc(Cl)cc3)s2)ccc1-n1cnc(C)c1 (stereo not drawn) the IC50 [1] was 0.339 µM and the IC50 [2] was under 0.5 µM.
Work on COc1ccc(Br)cc1-c1csc(Nc2ccc(-n3cnc(C)c3)c(OC)c2)n1 yielded an IC50 [1] of 0.898 µM, an IC50 [2] of under 0.5 µM and an IC50 [4] of 2.2 µM.
For c1ccc(C2CCCc3sc(Nc4ccc(-c5ccnnc5)cc4)nc32)cc1 (stereo not drawn), the IC50 [1] was 0.376 µM and the IC50 [2] was under 0.5 µM.
For COc1ccc(Br)cc1-c1csc(Nc2ccc(-n3ccnc3)cc2)n1, the IC50 [1] was over 5 µM, the IC50 [2] was under 0.5 µM and the IC50 [4] was under 0.2 µM.
COc1cc(Nc2nc3c(s2)CCCC3c2ccccc2)ccc1-c1sc(C)nc1C (stereo not drawn) showed an IC50 [1] of 0.212 µM and an IC50 [2] of under 0.5 µM.
For Cc1cn(-c2ccc(Nc3nc4c(s3)CCCC4c3ccccc3)cc2O)cn1 (stereo not drawn), the IC50 [1] was 0.209 µM and the IC50 [2] was under 0.5 µM.
With c1ccc(C2CCCc3sc(Nc4ccc(-c5ccncc5)cc4)nc32)cc1 (stereo not drawn) the IC50 [1] was 0.319 µM, the Activity [5] was “inactive” and the IC50 [2] was under 0.5 µM.
With Cc1cn(-c2ccc(Nc3nc4c(s3)CCCC4c3ccccc3)cc2C(F)(F)F)cn1 (stereo not drawn) the IC50 [1] was over 1.25 µM and the IC50 [2] was under 0.5 µM.
In the case of COc1cc(Nc2nc3c(s2)CCCC3c2ccccc2)ccc1C#N (stereo not drawn), the IC50 [1] is reported as 3.36 µM and the IC50 [2] is reported as under 0.5 µM.
COc1cc(Nc2nc3c(s2)CCCC3c2ccccc2)ccc1-c1nnc(C)o1 (stereo not drawn) gave an IC50 [1] of 0.999 µM and an IC50 [2] of under 0.5 µM.
Compound Cc1nsc(-c2ccc(Nc3nc4c(s3)CCCC4c3ccccc3)cc2)n1 (stereo not drawn) has an IC50 [1] of 0.651 µM and an IC50 [2] of under 0.5 µM.
In the case of COc1cc(Nc2nc3c(s2)CCCC3c2ccccc2)ccc1-n1cnc(C)c1 (stereo not drawn), the half-life [15] is reported as 2.5 h, the IC50 [1] is reported as 0.044 µM and the Activity [16] is reported as “Active”. For the same compound, the IC50 [2] was under 0.2 µM, the Vd [17] was 4.6 L/kg and the Kp [18] was 0.4. For the same compound, the clearance [19] was 1.1 L/h/kg, the bioavailability [20] was 25% and the ED50 [21] was 40 mg/kg.
Compound Cc1cn(-c2ccc(Nc3nc4c(s3)CCCC4c3ccccc3)cc2C)cn1 (stereo not drawn) has an IC50 [1] of 0.733 µM and an IC50 [2] of under 0.5 µM.
Cc1cn(-c2ccc(Nc3nc4c(s3)CCCC4c3ccccc3)cc2F)cn1 (stereo not drawn) showed an IC50 [1] of 0.052 µM and an IC50 [2] of under 0.5 µM.
